Series [1] addresses T1, Amine oxidase [flavin-containing] B (Homo sapiens, UniProt P27338).
T1 sequence (P27338 whole entry): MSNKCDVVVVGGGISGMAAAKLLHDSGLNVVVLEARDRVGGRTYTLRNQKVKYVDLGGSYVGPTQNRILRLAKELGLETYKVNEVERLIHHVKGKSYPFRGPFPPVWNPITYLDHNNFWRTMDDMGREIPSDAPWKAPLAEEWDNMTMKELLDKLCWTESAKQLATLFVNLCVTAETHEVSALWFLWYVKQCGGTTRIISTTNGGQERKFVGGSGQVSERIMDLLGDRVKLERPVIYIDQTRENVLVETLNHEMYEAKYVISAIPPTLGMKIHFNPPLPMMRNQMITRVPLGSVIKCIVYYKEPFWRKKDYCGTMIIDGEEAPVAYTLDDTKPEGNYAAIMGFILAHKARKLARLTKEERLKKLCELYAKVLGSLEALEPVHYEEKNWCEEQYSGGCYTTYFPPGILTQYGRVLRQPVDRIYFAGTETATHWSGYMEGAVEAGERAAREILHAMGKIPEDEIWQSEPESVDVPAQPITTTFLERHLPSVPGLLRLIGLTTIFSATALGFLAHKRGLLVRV
In words: Inhibition of human recombinant MAO-B using p-tyramine substrate at 100 uM by fluorometric method. Conditions: for inhibition (INH): 100 µM; call rule not given here. The essentials: (§1)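 Recombinant human MAO-A or MAO-B expressed in baculovirus-infected BTI insect cells. Enzyme amounts set so both isoforms give the same rate, 165 pmol p-tyramine/min. Assay run in 0.05 M sodium phosphate pH 7.4 at 37 °C with compounds at several concentrations, 200 Amplex Red, 1 U/mL horseradish peroxidase and 1 mM p-tyramine. Resorufin fluorescence (ex 545/em 590 nm) read over a linear 15 min window. Vehicle controls run alongside.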

The target in series [2] is T2, Amine oxidase [flavin-containing] A (Homo sapiens, UniProt P21397).
T2 sequence (P21397 whole entry): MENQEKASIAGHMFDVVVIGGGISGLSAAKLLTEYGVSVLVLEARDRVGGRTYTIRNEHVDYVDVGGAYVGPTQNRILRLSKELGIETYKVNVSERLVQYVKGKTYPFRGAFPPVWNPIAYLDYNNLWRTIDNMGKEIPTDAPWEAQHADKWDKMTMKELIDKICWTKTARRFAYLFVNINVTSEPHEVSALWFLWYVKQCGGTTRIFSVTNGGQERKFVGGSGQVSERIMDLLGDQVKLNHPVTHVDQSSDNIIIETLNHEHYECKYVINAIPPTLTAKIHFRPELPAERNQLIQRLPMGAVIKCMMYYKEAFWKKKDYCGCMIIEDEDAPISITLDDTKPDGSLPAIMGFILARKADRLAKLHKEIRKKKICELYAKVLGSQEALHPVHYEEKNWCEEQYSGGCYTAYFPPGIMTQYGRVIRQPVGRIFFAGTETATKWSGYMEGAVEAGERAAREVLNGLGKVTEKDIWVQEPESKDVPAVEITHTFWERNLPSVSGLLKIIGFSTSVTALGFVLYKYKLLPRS
The series can be described thus: Inhibition of human recombinant MAO-A using p-tyramine substrate at 100 uM by fluorometric method. In a few lines:
as §1

Series [3] addresses T2, Amine oxidase [flavin-containing] A. In words: Inhibition of human recombinant MAO-A using p-tyramine substrate by fluorometric method.
The species named for another series is Homo sapiens. In words: Selectivity index, ratio of IC50 for human recombinant MAO-A to human recombinant MAO-B. In a few lines:
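MAO-B selectivity index is IC50(MAO-A)/IC50(MAO-B). Both IC50s come from the fluorimetric Amplex Red/peroxidase assay with 1 mM p-tyramine, using recombinant hMAO-A and hMAO-B from baculovirus-infected insect cells.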

Series [4] concerns the target T1, Amine oxidase [flavin-containing] B. In words: Inhibition of human recombinant MAO-B using p-tyramine substrate by fluorometric method.

As usually defined, the inhibition is the drop in the measured response relative to a control, in per cent. What is called IC50 is the concentration at which inhibition is half-maximal.

Consider `COc1ccc(C(=O)c2cc3cc(Br)cc(OC)c3oc2=O)cc1`, for which the “inhibition (INH)” value in series [1] and in series [2] was “Not Active” each time.
In the case of `O=C(c1ccc(O)cc1)c1cc2cc(Br)cc(O)c2oc1=O`, in series [1], the inhibition at 100 µM worked out at 45%. Further, in series [3], the 50% inhibitory concentration (IC50) is 19.2 µM. The Ratio IC50 in the series filed under Homo sapiens was 0.19.
For the molecule `O=C(c1ccccc1)c1cc2cc(Br)cc(O)c2oc1=O`, the values for the IC50 in series [3] and in series [4] were 46.8 µM and 73.9 µM, respectively. Further, the Ratio IC50 in the series listed under Homo sapiens was 0.63.
In the case of `O=c1oc2c(O)cc(Br)cc2cc1-c1ccc(O)cc1`, the IC50 in series [3] came out at 20.7 µM; in series [4], 16.9 µM. Moreover, the Ratio IC50 in the series listed under Homo sapiens was 1.2.
As to `COc1cc(Br)cc2cc(C(=O)c3ccccc3)c(=O)oc12`, the “inhibition (INH)” value in series [1] and in series [2] was “Not Active” each time.
Regarding `O=c1oc2c(O)cc(Br)cc2cc1-c1ccccc1`, the IC50 in series [4] turned out to be 30.9 µM. Besides, in series [2], the “inhibition (INH)” value is reported as “Not Active”. Also, the Ratio IC50 in the series listed under Homo sapiens was more than 3.2.
On the same counts, the results for `COc1cc(Br)cc2cc(-c3ccccc3)c(=O)oc12` are 0.0835 µM, “Not Active” and more than 1200.
On the same counts, the results for `COc1ccc(-c2cc3cc(Br)cc(OC)c3oc2=O)cc1` are 0.00135 µM, “Not Active” and more than 74100.
